# How the values were obtained:
# [1] = Inhibitory activity for Group II Metabotropic glutamate receptor in rat forebrain membranes by using [3H]glutamate radioligand; type: cell membranes, Membrane
# Method in brief: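 Displacement of [³H]glutamic acid binding in rat forebrain membranes, an assay described as selective for group II mGluRs. Each compound was tested as a mixture of four isomers (two racemic diastereomers). Some values are the average of two determinations and some of three.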
# [2] = target: T1, Metabotropic glutamate receptor 3 (Homo sapiens, UniProt Q14832); test: Compound was tested its ability to block 1S,3R-ACPD-induced inhibition of forskolin stimulated cyclic-AMP in non-neuronal cell line expressing human Metabotropic glutamate receptor 3; Agonist; type: functional
# T1 sequence (Q14832 whole entry): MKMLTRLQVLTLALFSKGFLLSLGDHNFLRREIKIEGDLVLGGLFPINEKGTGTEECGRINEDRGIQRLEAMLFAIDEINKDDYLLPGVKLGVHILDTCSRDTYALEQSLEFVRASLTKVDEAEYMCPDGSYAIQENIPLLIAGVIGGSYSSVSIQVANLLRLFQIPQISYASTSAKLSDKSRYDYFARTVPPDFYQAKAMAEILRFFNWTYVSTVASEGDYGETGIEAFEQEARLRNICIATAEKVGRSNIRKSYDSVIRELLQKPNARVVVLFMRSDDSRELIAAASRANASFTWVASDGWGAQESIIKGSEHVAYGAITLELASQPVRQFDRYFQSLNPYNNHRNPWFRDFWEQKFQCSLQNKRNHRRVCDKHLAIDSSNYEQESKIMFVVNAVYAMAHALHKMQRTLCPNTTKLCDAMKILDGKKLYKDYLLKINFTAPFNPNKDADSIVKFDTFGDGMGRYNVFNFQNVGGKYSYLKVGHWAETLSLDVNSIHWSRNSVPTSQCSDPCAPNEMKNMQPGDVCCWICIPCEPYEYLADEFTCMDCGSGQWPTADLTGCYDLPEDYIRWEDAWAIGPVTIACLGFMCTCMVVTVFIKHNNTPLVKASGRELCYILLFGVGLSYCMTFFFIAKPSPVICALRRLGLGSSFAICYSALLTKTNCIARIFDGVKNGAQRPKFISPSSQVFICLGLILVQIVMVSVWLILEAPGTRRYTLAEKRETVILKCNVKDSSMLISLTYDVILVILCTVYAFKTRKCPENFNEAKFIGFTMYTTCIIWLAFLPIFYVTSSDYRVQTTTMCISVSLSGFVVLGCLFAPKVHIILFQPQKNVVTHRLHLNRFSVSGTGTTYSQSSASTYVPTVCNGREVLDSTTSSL
# [3] = target: T2, Metabotropic glutamate receptor 2 (Homo sapiens, UniProt Q14416); test: Compound was tested its ability to block 1S,3R-ACPD-induced inhibition of forskolin stimulated cyclic-AMP in non-neuronal cell line expressing human Metabotropic glutamate receptor 2; Agonist; type: functional
# T2 sequence (Q14416 whole entry): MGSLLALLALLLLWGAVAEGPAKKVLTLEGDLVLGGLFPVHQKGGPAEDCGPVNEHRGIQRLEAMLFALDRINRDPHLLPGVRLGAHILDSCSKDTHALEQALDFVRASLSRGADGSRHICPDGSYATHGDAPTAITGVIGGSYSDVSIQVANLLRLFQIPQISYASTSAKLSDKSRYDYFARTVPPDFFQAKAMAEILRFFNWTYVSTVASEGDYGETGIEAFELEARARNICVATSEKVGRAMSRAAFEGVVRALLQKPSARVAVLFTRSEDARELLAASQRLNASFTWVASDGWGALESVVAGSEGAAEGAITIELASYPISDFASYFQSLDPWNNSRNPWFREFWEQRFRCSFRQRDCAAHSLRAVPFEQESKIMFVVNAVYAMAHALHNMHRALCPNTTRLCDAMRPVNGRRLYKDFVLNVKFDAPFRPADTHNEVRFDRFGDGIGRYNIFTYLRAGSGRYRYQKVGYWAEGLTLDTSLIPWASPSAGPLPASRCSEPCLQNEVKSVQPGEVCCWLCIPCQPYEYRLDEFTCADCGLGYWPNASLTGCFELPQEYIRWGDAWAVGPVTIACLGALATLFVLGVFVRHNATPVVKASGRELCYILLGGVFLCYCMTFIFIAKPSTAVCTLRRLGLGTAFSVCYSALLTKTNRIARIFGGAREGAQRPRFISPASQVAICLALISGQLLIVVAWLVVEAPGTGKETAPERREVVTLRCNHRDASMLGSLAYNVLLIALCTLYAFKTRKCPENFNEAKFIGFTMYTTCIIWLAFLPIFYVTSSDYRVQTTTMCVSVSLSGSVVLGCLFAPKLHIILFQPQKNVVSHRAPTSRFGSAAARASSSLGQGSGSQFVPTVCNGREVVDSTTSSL
# [4] = target: T2, Metabotropic glutamate receptor 2; test: Ability to block 1S,3R-ACPD-induced inhibition of forskolin stimulated cyclic-AMP in non-neuronal cell line expressing human Metabotropic glutamate receptor 2; type: functional
# [5] = target: T1, Metabotropic glutamate receptor 3; test: Ability to block 1S,3R-ACPD-induced inhibition of forskolin stimulated cyclic-AMP in non-neuronal cell line expressing human Metabotropic glutamate receptor 3; type: functional
Structure (SMILES),IC50 [1] [nM],IC50 [2],IC50 [3],IC50 [4] [nM],IC50 [5] [nM]
N[C@@](CCC1CCCCC1)(C(=O)O)C1C[C@@H]1C(=O)O (some centres not stated),380,,,,
CCCCCCCC[C@](N)(C(=O)O)C1C[C@@H]1C(=O)O (some centres not stated),1700,,,,
N[C@@H](C(=O)O)C1C[C@@H]1C(=O)O (some centres not stated),470,Agonist,Agonist,,
N[C@@](CC(c1ccccc1)c1ccccc1)(C(=O)O)[C@H]1C[C@@H]1C(=O)O,240,,,4360,280
CC(C[C@](N)(C(=O)O)C1C[C@@H]1C(=O)O)c1ccccc1 (some centres not stated),200,,,,
N[C@@](Cc1ccccc1)(C(=O)O)C1C[C@@H]1C(=O)O (some centres not stated),> 10000,,,> 10000,> 10000
N[C@@](CC1CCCc2ccccc21)(C(=O)O)C1C[C@@H]1C(=O)O (some centres not stated),230,,,,
CCCC[C@](N)(C(=O)O)C1C[C@@H]1C(=O)O (some centres not stated),1400,,,,
CC(C)[C@](N)(C(=O)O)C1C[C@@H]1C(=O)O (some centres not stated),> 10000,,,,
N[C@@](CC1c2ccccc2Oc2ccccc21)(C(=O)O)[C@H]1C[C@@H]1C(=O)O,10,,,,
CCC(N)(C(=O)O)[C@H]1C[C@@H]1C(=O)O (some centres not stated),2200,,,6500,2500
N[C@@](CCC1CCNCC1)(C(=O)O)C1C[C@@H]1C(=O)O (some centres not stated),> 10000,,,,
NC(CCc1ccsc1)(C(=O)O)[C@H]1C[C@@H]1C(=O)O (some centres not stated),210,,,1000,570
NC(CCCc1ccccc1)(C(=O)O)[C@H]1C[C@@H]1C(=O)O (some centres not stated),630,,,1000,550
N[C@@](CCC1C2CC3CC(C2)CC1C3)(C(=O)O)C1C[C@@H]1C(=O)O (some centres not stated),550,,,,
NC(CCCCc1ccccc1)(C(=O)O)[C@H]1C[C@@H]1C(=O)O (some centres not stated),2300,,,450,2800
N[C@@](CCc1ccc2ccccc2c1)(C(=O)O)C1C[C@@H]1C(=O)O (some centres not stated),2800,,,,
CC(C)CC[C@](N)(C(=O)O)C1C[C@@H]1C(=O)O (some centres not stated),1100,,,,
NC(CCc1ccccc1)(C(=O)O)[C@H]1C[C@@H]1C(=O)O (some centres not stated),320,,,850,650

Structure (SMILES),IC50 [1] [nM],IC50 [2],IC50 [3],IC50 [4] [nM],IC50 [5] [nM]
N[C@](C(=O)O)(C1Cc2ccccc2C1)C1C[C@@H]1C(=O)O (some centres not stated),> 10000,,,,
NC(CCC12CC3CC(CC(C3)C1)C2)(C(=O)O)[C@H]1C[C@@H]1C(=O)O (some centres not stated),200,,,240,760
CCCCC[C@](N)(C(=O)O)C1C[C@@H]1C(=O)O (some centres not stated),1800,,,,
N[C@@](CC1c2ccccc2Sc2ccccc21)(C(=O)O)C1C[C@@H]1C(=O)O (some centres not stated),19,,,,
NC(CCc1cccc2ccccc12)(C(=O)O)[C@H]1C[C@@H]1C(=O)O (some centres not stated),,,,240,470
CCC[C@](N)(C(=O)O)C1C[C@@H]1C(=O)O (some centres not stated),2100,,,,
N[C@@](CC(Cc1ccccc1)Cc1ccccc1)(C(=O)O)C1C[C@@H]1C(=O)O (some centres not stated),> 10000,,,,
N[C@@](CC1CCOc2ccccc21)(C(=O)O)C1C[C@@H]1C(=O)O (some centres not stated),630,,,,
CC(C)C[C@](N)(C(=O)O)C1C[C@@H]1C(=O)O (some centres not stated),700,,,1600,1800
N[C@@](CC1CCCC1)(C(=O)O)C1C[C@@H]1C(=O)O (some centres not stated),1400,,,,
NC(CC1CCCCC1)(C(=O)O)[C@H]1C[C@@H]1C(=O)O (some centres not stated),230,,,1100,1400
N[C@@](CCc1cccs1)(C(=O)O)C1C[C@@H]1C(=O)O (some centres not stated),580,,,,
C[C@](N)(C(=O)O)C1C[C@@H]1C(=O)O (some centres not stated),6200,,,,
N[C@@](CC1CCC1)(C(=O)O)C1C[C@@H]1C(=O)O (some centres not stated),29500,,,> 10000,> 10000
N[C@@](CCCC(c1ccccc1)c1ccccc1)(C(=O)O)C1C[C@@H]1C(=O)O (some centres not stated),7000,,,,
CC(C)CCC[C@](N)(C(=O)O)C1C[C@@H]1C(=O)O (some centres not stated),850,,,,
N[C@@](CCC(c1ccccc1)c1ccccc1)(C(=O)O)C1C[C@@H]1C(=O)O (some centres not stated),7100,,,> 10000,> 10000
Cn1cc(CCC(N)(C(=O)O)[C@H]2C[C@@H]2C(=O)O)c2ccccc21 (some centres not stated),280,,,1400,1200
N[C@@](COc1ccccc1)(C(=O)O)C1C[C@@H]1C(=O)O (some centres not stated),11200,,,,

# Source: ChEMBL document CHEMBL1131459, “2-Substituted (2SR)-2-amino-2-((1SR,2SR)-2-carboxycycloprop-1-yl)glycines as potent and selective antagonists of group II metabotropic glutamate receptors. 1. Effects of alkyl, arylalkyl, and diarylalkyl substitution” (J Med Chem, 1998)
